Measured values published in ChEMBL document CHEMBL1146375, “Synthetic studies on novel benzimidazolopeptides with antimicrobial, cytotoxic and anthelmintic potential” (2007).
In brackets after ≈: the same amount, converted by molar mass. Residues, ends and D or L forms follow the SMILES beside them. *: point of attachment. X3 = Cc1cc2nc(-c3c(I)cc(C(=O)*)cc3I)[nH]c2cc1C

Columns and labels:
Bacillus subtilis [1] = assay: Antibacterial activity against Bacillus subtilis NCIM 2063 after 18 hrs by disc diffusion method; assay type: functional
Procedure, shortened: (§1)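 Modified Kirby-Bauer disc diffusion. Plates inoculated with spore suspension (about 6 × 10⁴ spores mL^-1). Sterile 6 mm paper discs carried test samples at 10 mg mL^-1; ciprofloxacin disc as reference, DMF disc as negative control. Plates held 18 h at 37 °C. Inhibition zone diameters (mm) averaged over triplicate sets.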

Staphylococcus aureus [2] = assay: Antibacterial activity against Staphylococcus aureus NCIM 2079 after 18 hrs by disc diffusion method; assay type: functional; procedure, shortened: as §1
Pseudomonas aeruginosa [3] = assay: Antibacterial activity against Pseudomonas aeruginosa NCIM 2034 after 18 hrs by disc diffusion method; assay type: functional; procedure, shortened: as §1
Escherichia coli [4] = assay: Antibacterial activity against Escherichia coli NCIM 2065 after 18 hrs by disc diffusion method; assay type: functional; procedure, shortened: as §1
Candida albicans [5] = assay: Antifungal activity against Candida albicans MUCC 29 after 48 hrs by disc diffusion method; assay type: functional
Procedure, shortened: (§2)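 Agar well diffusion on plates inoculated with spore suspension in normal saline from cultures on Sabouraud's broth. Wells punched and loaded with test samples or griseofulvin at 10 mg mL^-1, with DMSO as negative control. Incubated 48 h at 37 °C.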

Microsporum audouinii [6] = assay: Antifungal activity against Microsporum audouinii MUCC 545 after 48 hrs by disc diffusion method; assay type: functional; procedure, shortened: as §2
Trichophyton benhamiae [7] = assay: Antifungal activity against Trichophyton mentagrophytes MUCC 665 after 48 hrs by disc diffusion method; assay type: functional, Arthroderma benhamiae; procedure, shortened: as §2
Aspergillus niger = assay: Antifungal activity against Aspergillus niger MUCC 177 after 48 hrs by disc diffusion method; assay type: functional; procedure, shortened: as §2
Bacillus subtilis [8] = assay: Antibacterial activity against Bacillus subtilis NCIM 2063 after 18 hrs by tube dilution method; assay type: functional; conditions: NCIM 2063, 18 h
Procedure, shortened: (§3)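 Tube dilution MIC. Stock diluted in sterile broth to seven concentrations from 200 to 3.1 […]. Each tube inoculated with one loopful of test bacterium and incubated 18 h at 37 °C. MIC read from presence or absence of growth.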

Staphylococcus aureus [9] = assay: Antibacterial activity against Staphylococcus aureus NCIM 2079 after 18 hrs by tube dilution method; assay type: functional; conditions: NCIM 2079, 18 h; procedure, shortened: as §3
Pseudomonas aeruginosa [10] = assay: Antibacterial activity against Pseudomonas aeruginosa NCIM 2034 after 18 hrs by tube dilution method; assay type: functional; conditions: NCIM 2034, 18 h; procedure, shortened: as §3
Escherichia coli [11] = assay: Antibacterial activity against Escherichia coli NCIM 2065 after 18 hrs by tube dilution method; assay type: functional; conditions: NCIM 2065, 18 h
Candida albicans [12] = assay: Antifungal activity against Candida albicans MUCC 29 after 48 hrs by tube dilution method; assay type: functional
Procedure, shortened: (§4)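 Tube dilution MIC as for bacteria (seven concentrations, 200–3.1 […]), with DMSO in place of DMF. Tubes inoculated with fungal culture and incubated 48 h at 37 °C. MIC read from presence or absence of growth.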

Microsporum audouinii [13] = assay: Antifungal activity against Microsporum audouinii MUCC 545 after 48 hrs by tube dilution method; assay type: functional; procedure, shortened: as §4
Trichophyton benhamiae [14] = assay: Antifungal activity against Trichophyton mentagrophytes MUCC 665 after 48 hrs by tube dilution method; assay type: functional, Arthroderma benhamiae; procedure, shortened: as §4
Eudrilus [15] = assay: Anthelmintic activity against Eudrilus sp. assessed as mean paralyzing time; assay type: functional
Procedure, shortened: (§5)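 Earthworms exposed to test suspensions at 2 mg mL^-1 (0.2% w/v), made by triturating compound with Tween 80 (0.5%) and distilled water, then mechanically stirred 30 min. Mebendazole suspension prepared alike as reference. Paralysis and death times recorded; death confirmed by no movement in 50 °C water. Means from triplicate sets.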

Eudrilus [16] = assay: Anthelmintic activity against Eudrilus sp. assessed as mean death time; assay type: functional
Procedure, shortened: (§6)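 Earthworms exposed to test suspensions at 2 mg mL−1, prepared by triturating compound with Tween 80 (0.5%) and distilled water, stirring 30 min, then diluting to 0.2% w/v. Mebendazole suspension was made the same way. Death was confirmed by moving worms into 50 °C warm water and looking for movement. Mean death time (min) taken from triplicate sets.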

[17] = Anthelmintic activity against Megascoplex konkanensis ICARBC 211 assessed as mean paralyzing time; assay type: functional; procedure, shortened: as §5
[18] = Anthelmintic activity against Megascoplex konkanensis ICARBC 211 assessed as mean death time; assay type: functional; procedure, shortened: as §5
Pontoscolex corethrurus [19] = assay: Anthelmintic activity against Pontoscolex corethrurus ICARBC 408 assessed as mean paralyzing time; assay type: functional; procedure, shortened: as §5
Pontoscolex corethrurus [20] = assay: Anthelmintic activity against Pontoscolex corethrurus ICARBC 408 assessed as mean death time; assay type: functional; procedure, shortened: as §6

Row | Structure (SMILES) | inhibition zone (IZ) (Bacillus subtilis [1]) | inhibition zone (IZ) (Staphylococcus aureus [2]) | inhibition zone (IZ) (Pseudomonas aeruginosa [3]) | inhibition zone (IZ) (Candida albicans [5]) | inhibition zone (IZ) (Microsporum audouinii [6]) | inhibition zone (IZ) (Trichophyton benhamiae [7]) | inhibition zone (IZ) (Aspergillus niger) | MIC (Bacillus subtilis [8]) | MIC (Staphylococcus aureus [9]) | MIC (Pseudomonas aeruginosa [10]) | MIC (Escherichia coli [11]) | MIC (Candida albicans [12]) | MIC (Microsporum audouinii [13]) | MIC (Trichophyton benhamiae [14]) | Time (Eudrilus [15]) | Time (Eudrilus [16]) | TIME [17] | TIME [18] | Time (Pontoscolex corethrurus [19]) | Time (Pontoscolex corethrurus [20]) | also measured
1 | Cc1cc2nc(-c3ccc(C(=O)N[C@@H](CC(C)C)C(=O)NCC(=O)O)cc3)[nH]c2cc1C | 13 mm | 10 mm | 23 mm | 19 mm | 11 mm | 14 mm | 17 mm | 6 µg/mL (≈ 13.7 µM) | 12.5 µg/mL (≈ 28.6 µM) | 6 µg/mL (≈ 13.7 µM) | 12.5 µg/mL (≈ 28.6 µM) | 6 µg/mL (≈ 13.7 µM) | 25 µg/mL (≈ 57.3 µM) | 6 µg/mL (≈ 13.7 µM) | 32.8 min | 40.24 min | 0.438 h | 0.671 h | 36.61 min | 48.39 min | inhibition zone (IZ) (Escherichia coli [4]): 17 mm
2 | O=C(O)CNC(=O)CNC(=O)c1cc(-c2nc3ccc([N+](=O)[O-])cc3[nH]2)ccc1O | 9 mm | 9 mm | 22 mm | 18 mm | 13 mm | 16 mm | 17 mm | 25 µg/mL (≈ 60.5 µM) | 12.5 µg/mL (≈ 30.2 µM) | 6 µg/mL (≈ 14.5 µM) | 12.5 µg/mL (≈ 30.2 µM) | 6 µg/mL (≈ 14.5 µM) | 6 µg/mL (≈ 14.5 µM) | 6 µg/mL (≈ 14.5 µM) | 25.5 min | 36.7 min | 0.451 h | 0.601 h | 31.18 min | 42.26 min | inhibition zone (IZ) (Escherichia coli [4]): 16 mm
3 | CC[C@H](C)[C@H](NC(=O)CNC(=O)c1cc(I)c(-c2nc3cc(C)c(C)cc3[nH]2)c(I)c1)C(=O)NCC(=O)N[C@H](C(=O)OC)[C@@H](C)O (X3-GIGT-OMe) | 15 mm | 12 mm | 22 mm | 13 mm | 9 mm | 9 mm | 18 mm | 6 µg/mL (≈ 6.97 µM) | 12.5 µg/mL (≈ 14.5 µM) | 6 µg/mL (≈ 6.97 µM) | 12.5 µg/mL (≈ 14.5 µM) | 12.5 µg/mL (≈ 14.5 µM) | 25 µg/mL (≈ 29.1 µM) | 25 µg/mL (≈ 29.1 µM) | 38.45 min | 70.54 min | 0.602 h | 1.08 h | 57.67 min | 82.3 min | inhibition zone (IZ) (Escherichia coli [4]): 17 mm
4 | COC(=O)Nc1nc2cc(C(=O)c3ccccc3)ccc2[nH]1 [MEBENDAZOLE] |  |  |  |  |  |  |  |  |  |  |  |  |  |  | 13.54 min | 24.05 min | 0.231 h | 0.382 h | 17.85 min | 29.64 min | 
5 | COC(=O)[C@H](Cc1ccccc1)NC(=O)[C@@H]1CCCN1C(=O)[C@@H]1CCCN1C(=O)c1ccc(-c2nc3cc(C)c(C)cc3[nH]2)cc1 | 13 mm | 8 mm | 20 mm | 16 mm | 9 mm | 13 mm | 14 mm | 12.5 µg/mL (≈ 20.1 µM) | 25 µg/mL (≈ 40.2 µM) | 6 µg/mL (≈ 9.65 µM) | 25 µg/mL (≈ 40.2 µM) | 6 µg/mL (≈ 9.65 µM) | 25 µg/mL (≈ 40.2 µM) | 6 µg/mL (≈ 9.65 µM) | 32.82 min | 53.34 min | 0.613 h | 1.04 h | 49.35 min | 72.24 min | inhibition zone (IZ) (Escherichia coli [4]): 16 mm
6 | COC(=O)[C@H](C)NC(=O)[C@H](CCCNC(=N)N[N+](=O)[O-])NC(=O)c1cc(-c2nc3cc(C)c(C)cc3[nH]2)ccc1O | 15 mm | 11 mm | 22 mm | 19 mm | 11 mm | 10 mm | 18 mm | 6 µg/mL (≈ 10.6 µM) | 12.5 µg/mL (≈ 22 µM) | 6 µg/mL (≈ 10.6 µM) | 12.5 µg/mL (≈ 22 µM) | 12.5 µg/mL (≈ 22 µM) | 6 µg/mL (≈ 10.6 µM) | 6 µg/mL (≈ 10.6 µM) | 17.35 min | 28.54 min | 0.279 h | 0.423 h | 20.38 min | 32.65 min | inhibition zone (IZ) (Escherichia coli [4]): 17 mm
7 | Cc1cc2nc(-c3ccc(C(=O)N[C@@H](CCCNC(=N)N[N+](=O)[O-])C(=O)O)cc3)[nH]c2cc1C | 15 mm | 11 mm | 25 mm | 17 mm | 10 mm | 14 mm | 16 mm | 12.5 µg/mL (≈ 26.7 µM) | 25 µg/mL (≈ 53.5 µM) | 6 µg/mL (≈ 12.8 µM) | 12.5 µg/mL (≈ 26.7 µM) | 12.5 µg/mL (≈ 26.7 µM) | 12.5 µg/mL (≈ 26.7 µM) | 12.5 µg/mL (≈ 26.7 µM) | 18.38 min | 38.12 min | 0.302 h | 0.438 h | 21.51 min | 34.96 min | inhibition zone (IZ) (Escherichia coli [4]): 19 mm
8 | Cc1cc2nc(-c3ccc(O)c(C(=O)N[C@@H](Cc4c[nH]c5ccccc45)C(=O)N[C@@H](C)C(=O)N[C@@H](Cc4ccc(O)cc4)C(=O)O)c3)[nH]c2cc1C | 16 mm | 11 mm | 22 mm | 18 mm | 12 mm | 15 mm | 17 mm | 12.5 µg/mL (≈ 17.8 µM) | 12.5 µg/mL (≈ 17.8 µM) | 6 µg/mL (≈ 8.54 µM) | 12.5 µg/mL (≈ 17.8 µM) | 6 µg/mL (≈ 8.54 µM) | 12.5 µg/mL (≈ 17.8 µM) | 6 µg/mL (≈ 8.54 µM) | 13.25 min | 23.98 min | 0.224 h | 0.377 h | 17.02 min | 29.19 min | inhibition zone (IZ) (Escherichia coli [4]): 18 mm
9 | COC(=O)CNC(=O)[C@H](CC(C)C)NC(=O)c1ccc(-c2nc3cc(C)c(C)cc3[nH]2)cc1 | 10 mm | 9 mm | 20 mm | 18 mm | 10 mm | 12 mm | 16 mm | 6 µg/mL (≈ 13.3 µM) | 12.5 µg/mL (≈ 27.7 µM) | 6 µg/mL (≈ 13.3 µM) | 12.5 µg/mL (≈ 27.7 µM) | 6 µg/mL (≈ 13.3 µM) | 25 µg/mL (≈ 55.5 µM) | 6 µg/mL (≈ 13.3 µM) | 29.73 min | 42.54 min | 0.472 h | 0.69 h | 37.17 min | 49.4 min | inhibition zone (IZ) (Escherichia coli [4]): 14 mm
10 | COC(=O)[C@H](Cc1ccccc1)NC(=O)c1cc(-c2nc3cc(C)c(C)cc3[nH]2)ccc1O | 14 mm | 10 mm | 24 mm | 17 mm | 9 mm | 15 mm | 17 mm | 6 µg/mL (≈ 13.5 µM) | 12.5 µg/mL (≈ 28.2 µM) | 6 µg/mL (≈ 13.5 µM) | 12.5 µg/mL (≈ 28.2 µM) | 6 µg/mL (≈ 13.5 µM) | 25 µg/mL (≈ 56.4 µM) | 6 µg/mL (≈ 13.5 µM) | 26.78 min | 37.74 min | 0.437 h | 0.592 h | 30.34 min | 42.56 min | inhibition zone (IZ) (Escherichia coli [4]): 17 mm
11 | COC1=CC(=O)C[C@@H](C)[C@]12Oc1c(Cl)c(OC)cc(OC)c1C2=O [GRISEOFULVIN] |  |  |  | 20 mm | 17 mm | 20 mm | 18 mm |  |  |  |  | 6 µg/mL (≈ 17 µM) | 6 µg/mL (≈ 17 µM) | 6 µg/mL (≈ 17 µM) |  |  |  |  |  |  | 
12 | O=C(O)c1cn(C2CC2)c2cc(N3CCNCC3)c(F)cc2c1=O [CIPROFLOXACIN] | 20 mm | 20 mm | 25 mm |  |  |  |  | 6 µg/mL (≈ 18.1 µM) | 12.5 µg/mL (≈ 37.7 µM) | 6 µg/mL (≈ 18.1 µM) | 12.5 µg/mL (≈ 37.7 µM) |  |  |  |  |  |  |  |  |  | 
